# Assay outcomes (PubChem BioAssay)
# TAG inh: triacylglycerol accumulation inhibition; inhibition, % at 12.5 µM; H9c2 cells, Nile Red lipid (TAG) fluorescence; cells loaded with 200 µM oleic acid; 230,000 compounds, 0.66% hits;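 active means pattern-corrected inhibition of lipid staining of at least 50% with the nuclear-stain viability signal not falling by more than 50%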
# Efflux pump inh: antifungal efflux pump inhibition, Nile Red retention | inhibition, % at 10 µM | AID 485275 | S. cerevisiae Candida pump triplex | 330,000 compounds, 0.44% hits;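 active means plate passing quality check with inhibition over a set limit, or well fluorescence over plate mean plus 4 SD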;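 further: Nile Red retained in pooled yeast measured as flow cytometry median fluorescence; higher means more Nile Red kept so more efflux inhibition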
# MC4R ag barr: activates human MC4R beta-arrestin recruitment; P32245; U2OS MC4R beta-arrestin complementation, luminescence; percent of melanotan II response, DMSO zero; activation, % at 8.9 µM; 360,000 compounds, 0.98% hits; AID 540308;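 active means activation above a per-plate cutoff, the mean activation of sample wells on that plate plus 3 SD, cut at about 8% in these data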
# Target sequence (P32245 whole entry, looked up): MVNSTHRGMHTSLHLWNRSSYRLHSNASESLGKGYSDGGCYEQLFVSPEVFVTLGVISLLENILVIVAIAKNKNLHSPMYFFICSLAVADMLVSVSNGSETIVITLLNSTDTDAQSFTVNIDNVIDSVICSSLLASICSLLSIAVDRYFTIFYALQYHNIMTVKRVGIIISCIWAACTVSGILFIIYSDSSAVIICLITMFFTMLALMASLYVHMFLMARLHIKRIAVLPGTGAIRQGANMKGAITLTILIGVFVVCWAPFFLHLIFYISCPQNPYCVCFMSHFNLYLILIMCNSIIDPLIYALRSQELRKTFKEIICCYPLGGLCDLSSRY
# Calb FLC: C. albicans growth modulation with fluconazole; growth inhibition, % (no concentration beside the values); 300,000 compounds, 0.57% hits; AID 1979; C. albicans CaCi-2 + fluconazole, Alamar Blue growth, 48 h;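 active means growth inhibition above about 58% in most replicates, limit read from the data, passing the limit was not always enough; inconclusive means exactly half the replicates above a set limit; inactive means most replicates below a set limit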;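 further: all wells also contain fluconazole at 8 µg/ml as a sub-toxic cotreatment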
# MC4R antag cAMP: antagonists of human melanocortin 4 receptor (MC4R). MC4R-expressing cells, MTII-stimulated cAMP, LANCE TR-FRET. inhibition, % at 6.5 µM. 360,000 compounds, 0.48% hits;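 active means inhibition above its plate's cutoff, the mean of tested wells on that plate plus 3 SD, cut at about 29% in these data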
#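 Assay system: human MC4R-expressing U2OS cells; reagent: Melanotan II stimulation of cells; dosing: 6.5 µM single dose; timing: compound 30 min, challenge 1 h, detection 1 h; signal: TR-FRET cAMP assay; replicates: one well per compound, no replicates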
# GalR3 antagonist: blocks the human galanin receptor 3. AID 651719. inhibition, % at 3 µM. HEK293 GalR3-CNG cAMP membrane potential fluorescence; galR3 body fused to GalR1 C-terminus. O60755. 360,000 compounds, 0.44% hits;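 active means inhibition above the screen-wide average plus 3 SD, cut at about 13% in these data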;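 further: forskolin and galanin both at EC90 stimulate the cells; cAMP rise reported by CNG channel membrane potential dye signal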
# Target sequence (O60755 1-299 limits assumed): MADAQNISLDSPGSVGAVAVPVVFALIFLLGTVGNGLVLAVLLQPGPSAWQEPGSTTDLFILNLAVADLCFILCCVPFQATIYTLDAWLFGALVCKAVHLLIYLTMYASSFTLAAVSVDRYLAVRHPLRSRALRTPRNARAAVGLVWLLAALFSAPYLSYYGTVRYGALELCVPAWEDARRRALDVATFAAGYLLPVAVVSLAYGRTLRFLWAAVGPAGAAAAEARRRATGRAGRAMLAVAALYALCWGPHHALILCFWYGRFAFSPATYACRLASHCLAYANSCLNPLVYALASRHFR
# MC4R barr conf: human MC4R beta-arrestin agonism confirmation; shares compounds with MC4R ag barr; U2OS MC4R beta-arrestin recruitment, luminescence; scaled DMSO 0%, Melanotan II 100%; activation, % at 8.9 µM; 2,400 compounds, 31% hits; AID 602192;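 active means mean activation across replicates above the hit cutoff set in the earlier primary screen, cut at about 8% in these data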
# MOR-DOR barr ag: OPRM1-OPRD1 heterodimer agonism counter-screen | shares compounds with MC4R ag barr | U2OS PathHunter beta-arrestin, beta-gal luminescence; percent of deltorphin B response, DMSO zero | activation, % at 9.2 µM | 2,400 compounds, 5.8% hits | AID 602194;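 active means mean activation across replicates exceeds the hit threshold derived in the earlier primary screen, cut at about 18% in these data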
# Numbers stand for hits; 0 = inactive; ? = inconclusive; - = no result given; ! = repeats disagree. Rows were chosen to be rich in hits. Some 2.9% of all compounds tested hit in one or more screens of this group.
SMILES,TAG inh,Efflux pump inh,MC4R ag barr,Calb FLC,MC4R antag cAMP,GalR3 antagonist,MC4R barr conf,MOR-DOR barr ag
CCOC(=O)C1=CCN(S(=O)(=O)c2ccccc2Br)C1c1ccc(Cl)cc1 (stereo not given),-,-,-,-,-,0,-,-
CCCCNC(=O)C[C@H]1C[C@@]2(C(=O)OC)C(=C[C@H](C3CCCC3)O[C@@H]2C)N(Cc2ccccc2)C1=O,-,-,-,-,-,0,-,-
O=C1OC(c2cccs2)=N/C1=C/c1ccc(-c2cccc(C(=O)O)c2)o1,0,-,0,-,0,0,-,-
S=C(Nc1cc(Cl)cc(Cl)c1)NC1CCN(Cc2ccccc2)CC1,0,0,13,0,0,0,0,22
N#Cc1ccccc1N/C=C/C(=O)c1ccc(Cl)cc1,0,0,13,0,0,0,0,0
CS(=O)(=O)c1ccc(-c2cc(NC=O)c3ncc(-c4ccc(F)cc4)n3c2)cc1,0,-,11.3,-,0,0,0,0
CCCn1nnc(NC(=O)c2ccc(-c3cc(Cl)ccc3Cl)o2)n1,0,0,9.6,0,0,0,0,0
Cc1ccc(C)c(N2CCN(CCCNC(=O)Cn3cccc3C(=O)c3ccccc3C)CC2)c1,0,0,12,0,0,0,14,0
C/C(=N\Nc1ccc(Cl)c(C(=O)O)c1)c1ccccn1,0,0,0,0,0,0,-,-
COc1ccc(/C=C/C(=O)Nc2sc(Cc3ccccc3)c(C)c2C(N)=O)cc1,0,0,25,0,0,0,16,0
COC(=O)c1ccc(C(=O)OC)c(NC(=O)CN2CCN(c3ccccc3)CC2)c1,-,0,15,0,0,0,14,0
O=C(NCc1ccccc1)[C@H]1CCCN1C(=O)[C@H]1CCCN1C(=O)C1CCCCC1,-,-,-,-,-,0,-,-
O=C1Nc2ccccc2/C1=N\N=C\C1=C(N2CCOCC2)C(=C\c2ccccc2)/CC1,-,0,0,0,0,0,-,-
COC(=O)[C@]12C[C@H](CC(=O)N3CCOCC3)C(=O)N(CCC3=CCCCC3)C1=C[C@H](COCc1ccccc1)O[C@@H]2C,-,-,-,-,-,0,-,-
COc1ccc(N2C(=O)C(=O)/C(=C(/O)c3ccc(C)cc3)C2c2cccnc2)cc1 (stereo not given),-,0,0,0,0,0,-,-
O=C(COC(=O)/C=C/c1ccc([N+](=O)[O-])cc1)NC(=O)NC1CCCCC1,0,0,19,-,0,0,0,0
OCCOCCn1c(C(CO)Nc2nc(-c3ccc(Cl)cc3)cs2)nc2ccccc21 (stereo not given),0,0,0,0,0,0,-,-
COc1ccccc1N(C)c1cc2c(c3c1ccn3C)C1CCC2O1 (stereo not given),-,-,-,-,-,0,-,-
CC(C)c1ccc(NC(=S)NCc2ccc3c(c2)OCO3)cc1,0,0,12,0,0,0,0,0
O=C(Nc1ccc(F)cc1F)c1c(C(F)(F)F)ccnc1Oc1cccc(C(F)(F)F)c1,0,0,20,0,0,0,0,0
Cc1ccc(Cn2c(Sc3ncccn3)nc3c2c(=O)[nH]c(=O)n3C)cc1,0,0,0,0,0,0,-,-
COc1ccc(-n2c(-c3cc(-c4ccccc4)sc3N)n[nH]c2=S)cc1,0,0,0,0,0,0,-,-
O=C(Cc1cccc2ccccc12)NN=Cc1ccc2c(c1)CCC2,0,-,13,-,0,0,0,0
CC1(C(=O)NCC2CC2)CCN1C(=O)C1(c2ccccc2)CC1 (stereo not given),0,-,0,-,0,0,-,-
CSc1nc2nccc(-c3ccc(-c4ccccc4)cc3)n2n1,-,0,11,0,0,0,0,0
SMILES,TAG inh,Efflux pump inh,MC4R ag barr,Calb FLC,MC4R antag cAMP,GalR3 antagonist,MC4R barr conf,MOR-DOR barr ag
CCN1C(=O)/C(=C\N2CCN(C)CC2)SC1=S,0,0,0,0,0,0,-,-
Cc1ccc(C(C)C)c(OCc2nn(CC(=O)c3ccc(OC(F)F)cc3)c3[n+]2CCCCC3)c1,0,0,20,90,0,-,14,25
CCCNc1c(NS(=O)(=O)c2ccc3c(c2)CCCC3)c(=O)oc2ccccc12,-,0,14,0,0,-,0,0
CC(C)C[C@H]1CN(CCCC[C@@H]2CNC(=O)C(=O)N2Cc2ccccc2)C(=O)C(=O)N1CCc1ccccc1,-,-,-,-,-,0,-,-
COc1cc(SC#N)ccc1N=Cc1c(C)[nH]n(-c2ccc(C)c(C)c2)c1=O,-,0,12,0,0,0,9.3,0
CC(C)c1ccc(NC(=O)C2CCCN(S(=O)(=O)c3ccc4c(c3)C(C)(C)C(=O)N4C)C2)cc1 (stereo not given),0,0,0,0,0,0,-,-
O=C(Nc1ccc(S(=O)(=O)Nc2ncccn2)cc1)c1ccc(Br)cc1,0,-,0,-,0,0,-,-
CC(=O)c1cc2c(cc1NC(=O)c1ccc(C)cc1)OCCO2,-,0,9.6,0,0,0,0,0
Cc1ccc(S(=O)(=O)N2C3CCCCC3O[C@H]2CC(=O)OCc2ccccc2)cc1 (stereo not given in full),-,-,-,-,-,0,-,-
COc1ccc(N=CC2=C(O)c3ccccc3C2=O)c(OC)c1,0,0,12,0,0,0,0,0
Cc1cccc(NC(=S)NC(C)CCc2ccccc2)c1 (stereo not given),-,0,21,0,0,0,0,0
O=C(CN1CCOCC1)Nc1cccc(C(=O)Nc2cccc(C(F)(F)F)c2)c1,0,0,0,0,0,0,-,-
COc1ccc(-c2cnc3c(NC(C)=O)cc(-c4ccsc4)cn23)cc1OC,0,-,11,-,0,-,15,0
COc1ccc(-c2sc3cc4c(cc3c2-c2ccc3c(c2)OCCO3)OCO4)cc1,0,0,0,-,0,0,-,-
CC(C)c1ccc(/C=C/C(=O)Nc2nc3ccc([N+](=O)[O-])cc3s2)cc1,-,0,22,0,0,0,0,0
Cc1onc(-c2ccccc2)c1C(=O)Nc1nc(-c2cc(F)ccc2F)cs1,-,0,34,0,0,0,0,0
CCN1C(=O)/C(=C\N2CCN(c3ccc(F)cc3)CC2)SC1=S,-,0,19,0,0,0,0,0
CN(Cc1ccccc1)C(=O)c1ccc(Nc2nc(C(N)Cc3ccc(C(F)(F)F)cc3)cs2)nc1 (stereo not given),0,-,40,-,0,0,22,33
CCOc1ccc(-c2cc(C(=O)NCCOC)[nH]n2)c(C)c1,0,-,0,-,0,0,-,-
O=C(Cc1cc(C(F)(F)F)cc(C(F)(F)F)c1)Nc1c(-c2ccccc2)[nH][nH]c1=O,-,-,-,-,-,0,-,-
COC(=O)c1c(C)[nH]c(C(=O)CSc2ccc(Cl)cc2)c1C,0,0,29,0,0,0,11,0
